ChEMBL document CHEMBL1139795, “Capped diaminopropionamide-glycine dipeptides are inhibitors of CC chemokine receptor 2 (CCR2)” (Bioorg Med Chem Lett, 2007)

Legend:
[1] = target: C-C chemokine receptor type 2 (Homo sapiens, UniProt P41597); experiment: Displacement of [125]MCP1 from CCR2 in human PBMCs
In short: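 Competition binding with 0.3 nM [125I]MCP-1 on human peripheral blood mononuclear cells at 23 °C. IC50 given as mean ± SD (n = 2) or mean ± SEM (n > 2). Single determinations are listed with n = 1.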

[2] = target: T1, C-C chemokine receptor type 1 (Homo sapiens) (UniProt P32246); experiment: Inhibition of CCR1 at 10 uM
T1 sequence (whole entry): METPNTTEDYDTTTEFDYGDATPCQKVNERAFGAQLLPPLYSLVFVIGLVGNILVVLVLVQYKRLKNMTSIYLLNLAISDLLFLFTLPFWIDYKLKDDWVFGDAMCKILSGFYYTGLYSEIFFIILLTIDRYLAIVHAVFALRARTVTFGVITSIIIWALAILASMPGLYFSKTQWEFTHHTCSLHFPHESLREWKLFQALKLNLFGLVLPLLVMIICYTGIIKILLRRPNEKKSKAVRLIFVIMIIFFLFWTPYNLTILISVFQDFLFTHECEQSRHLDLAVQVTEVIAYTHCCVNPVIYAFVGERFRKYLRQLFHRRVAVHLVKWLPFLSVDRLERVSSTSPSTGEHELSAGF

C-C chemokine receptor type 2, sequence (P41597 whole entry): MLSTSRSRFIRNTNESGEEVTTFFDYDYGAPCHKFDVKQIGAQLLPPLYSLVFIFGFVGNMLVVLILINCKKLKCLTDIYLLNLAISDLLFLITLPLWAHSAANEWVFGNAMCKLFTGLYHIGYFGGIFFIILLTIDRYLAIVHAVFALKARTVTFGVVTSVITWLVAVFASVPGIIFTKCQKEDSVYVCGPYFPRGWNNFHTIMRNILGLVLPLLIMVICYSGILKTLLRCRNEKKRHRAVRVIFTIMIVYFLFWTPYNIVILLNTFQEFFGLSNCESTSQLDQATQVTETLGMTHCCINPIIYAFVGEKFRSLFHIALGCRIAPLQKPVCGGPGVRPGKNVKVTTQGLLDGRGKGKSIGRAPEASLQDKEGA

IC50 [1] [nM]	inhibition [2] [%]	SMILES
28	< 30	Cc1ccc(CNC[C@H](NC(=O)CNC(=O)c2cc(OC(F)(F)F)ccc2N)C(=O)NC(C)(C)C)c(C)c1
690	< 30	COc1ccc(CNC[C@H](NC(=O)CNC(=O)c2cccc(C(F)(F)F)c2)C(=O)NC(C)(C)C)c(C)c1C
150	< 30	CCNC(=O)[C@H](CCN(C)Cc1ccc(C)cc1C)NC(=O)CNC(=O)c1cccc(C(F)(F)F)c1
400	< 30	Cc1ccccc1CNC[C@H](NC(=O)CNC(=O)c1cccc(C(F)(F)F)c1)C(=O)NC(C)(C)C
1000	< 30	COC(=O)[C@@H](CNCc1ccc(C)cc1C)NC(=O)CNC(=O)c1cccc(C(F)(F)F)c1
60	< 30	Cc1ccc(CNC[C@H](NC(=O)CNC(=O)c2cccc(C(F)(F)F)c2)C(=O)NCC2CC2)c(C)c1
65	< 30	Cc1ccc(CNC[C@H](NC(=O)CNC(=O)c2cccc(C(F)(F)C(F)(F)F)c2)C(=O)NC(C)(C)C)c(C)c1
90	< 30	Cc1ccc(CNC[C@H](NC(=O)CNC(=O)c2cc(C(F)(F)F)ccc2NC(=O)C2CCCCC2)C(=O)NC(C)(C)C)c(C)c1
36	< 30	CCc1ccc(CNC[C@H](NC(=O)CNC(=O)c2cccc(C(F)(F)F)c2)C(=O)NC(C)(C)C)c(C)c1
380	< 30	CCc1ccccc1CNC[C@H](NC(=O)CNC(=O)c1cccc(C(F)(F)F)c1)C(=O)NC(C)(C)C
110	< 30	Cc1ccc(CNC[C@H](NC(=O)CNC(=O)c2cc(NCc3ccccc3)cc(C(F)(F)F)c2)C(=O)NC(C)(C)C)c(C)c1
150	< 30	Cc1ccc(CNC[C@H](NC(=O)CNC(=O)c2cccc(SC(F)(F)F)c2)C(=O)NC(C)(C)C)c(C)c1
65	< 30	Cc1ccc(CNC[C@H](NC(=O)CNC(=O)c2cc(C(F)(F)F)ccc2NC(=O)OC(C)C)C(=O)NC(C)(C)C)c(C)c1
110	< 30	CON(C)C(=O)[C@H](CNCc1ccc(C)cc1C)NC(=O)CNC(=O)c1cccc(C(F)(F)F)c1
250	< 30	Cc1ccc(CNC[C@H](NC(=O)CNC(=O)c2cccc(C(F)(F)F)c2)C(=O)N(C)C)c(C)c1
150	< 30	Cc1ccc(CNC[C@H](NC(=O)CNC(=O)c2cccc(C(F)(F)F)c2)C(=O)NC2CCCCC2)c(C)c1
130	< 30	CCNC(=O)[C@@H](NC(=O)CNC(=O)c1cccc(C(F)(F)F)c1)[C@@H](C)NCc1ccc(C)cc1C
770	< 30	Cc1ccc(CNCC[C@H](NC(=O)CNC(=O)c2cccc(C(F)(F)F)c2)C(=O)NC(C)(C)C)c(C)c1
16	< 30	CNc1cc(C(=O)NCC(=O)N[C@@H](CNCc2ccc(C)cc2C)C(=O)NC(C)(C)C)cc(C(F)(F)F)c1
200	< 30	C=CCNC(=O)[C@H](CNCc1ccc(C)cc1C)NC(=O)CNC(=O)c1cccc(C(F)(F)F)c1
7200	< 30	CC(C)(C)NC(=O)[C@H](CNCc1ccc(S(C)(=O)=O)cc1)NC(=O)CNC(=O)c1cccc(C(F)(F)F)c1
–	< 30	Cc1ccc(CNC[C@H](NC(=O)CNC(=O)c2cccc(C(F)(F)F)c2)C(C)C)c(C)c1
190	< 30	Cc1ccc(CNC[C@H](NC(=O)CNC(=O)c2cccc(C(F)(F)F)c2)C(=O)NC(C)(C)CO)c(C)c1
310	< 30	CCOC(=O)Nc1cc(C(=O)NCC(=O)N[C@@H](CNCc2ccc(C)cc2C)C(=O)NC(C)(C)C)cc(C(F)(F)F)c1
120	< 30	CCC(C)(C)NC(=O)[C@H](CNCc1ccc(C)cc1C)NC(=O)CNC(=O)c1cccc(C(F)(F)F)c1
–	< 30	Cc1ccc(CNC[C@@H](C)NC(=O)CNC(=O)c2cccc(C(F)(F)F)c2)c(C)c1
